Results published in ChEMBL document CHEMBL1127576, “Inhibition of human immunodeficiency virus type 1 replication by phosphonoformate- and phosphonoacetate-2',3'-dideoxy-3'-thiacytidine conjugates” (J Med Chem, 1994).

How the values were obtained:
[1] = system: MT4; assay: (§1) Concentration required to inhibit syntica formation by 50% in HIV-1 infected MT-4 cells; type: functional, cell-based; settings: Homo sapiens
In short: (§2)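 MT-4 cells (3 × 10⁵) infected with diluted HIV-1 for 1 h at 37 °C, washed three times, then cultured with inhibitor. Syncytia were counted by inverted light microscopy 5 days post-infection. IC50 was the concentration giving 50% inhibition of syncytia formation without cell toxicity.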

[2] = Therapeutic index was measured as concentration required to cause 50% death of uninfected MT-4- cells to IC50 concentration required to inhibit syncytia formation by 50% in HIV-1 infected MT-4 cells; type: cell-based, MT4; settings: human, uninfected MT-4 cells and HIV-1 infected MT-4 cells; read-out: TI
In short: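 Ratio of ID50 to IC50. ID50: uninfected MT-4 cells (2 × 10⁵), three replicate cultures, with graded analogue concentrations; viability by trypan blue exclusion 6 days after drug addition; ID50 is the concentration killing 50% of cells. IC50: 50% inhibition of syncytia in HIV-1-infected MT-4 cells (1 h infection, 37 °C), scored microscopically at day 5.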

[3] = system: MT4; assay: as §1; type: ADME, cell-based; settings: Homo sapiens; in short: as §2

| Structure (SMILES) | IC50 [1] | selectivity ratio [2] | IC50 [3] |
| --- | --- | --- | --- |
| CC(=O)Nc1ccn(C2CSC(COC(=O)P(=O)(O)O)O2)c(=O)n1 (stereo unspecified) | 200 nM | 500 |  |
| O=C(CP(=O)(O)O)Nc1ccn(C2CSC(CO)O2)c(=O)n1 (stereo unspecified) |  | 10 | 100000 nM |
| Nc1ccn(C2CSC(COP(=O)(O)C(=O)O)O2)c(=O)n1 (stereo unspecified) | 100000 nM | 10 |  |
| Nc1ccn([C@@H]2CS[C@H](CO)O2)c(=O)n1 [LAMIVUDINE] | 100 nM | 1000 |  |
| CCOP(=O)(CC(=O)OCC1OC(n2ccc(N)nc2=O)CS1)OCC (stereo unspecified) | 10000 nM | 50 |  |
| CCOP(=O)(CC(=O)Nc1ccn(C2CSC(CO)O2)c(=O)n1)OCC (stereo unspecified) | 5000 nM | 100 |  |
| CCOP(=O)(OCC)C(=O)OCC1OC(n2ccc(NC(C)=O)nc2=O)CS1 (stereo unspecified) | 300 nM | 350 |  |
| Nc1ccn(C2CSC(COC(=O)CP(=O)(O)O)O2)c(=O)n1 (stereo unspecified) | 1000 nM | 300 |  |
